Measurements taken from ChEMBL document CHEMBL4431313, “Inhibition of Plasmodium falciparum Hsp90 Contributes to the Antimalarial Activities of Aminoalcohol-carbazoles” (J Med Chem, 2016).
The source made the active and inactive calls. The rule behind the calls is not given here.

How the values were obtained:
[1] = system: Plasmodium falciparum; experiment: Antimalarial activity against Plasmodium falciparum NF54 infected in human erythrocytes assessed as [3H]-hypoxanthine incorporation by scintillation counting analysis; assay type: functional, organism-based
In short: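 NF54 parasites grown in human erythrocytes in RPMI 1640 with 0.5% ALBUMAX II, 25 mM Hepes, 25 mM NaHCO3 (pH 7.3), 0.36 mM hypoxanthine and 100 μg/mL neomycin, at 37 °C under 3% O2/4% CO2/93% N2, humidified. IC50 derived in vitro from [3H]hypoxanthine incorporation. Compounds held as 10 mM DMSO stocks at -20 °C.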

[2] = biological target: T1, HSP90 (Plasmodium falciparum 3D7) (UniProt Q8IL32); experiment: Binding affinity to recombinant Plasmodium falciparum Hsp90 expressed in Escherichia coli BL21(DE3) pLysS assessed as thermophoresis shift at 50 uM by microscale thermophoresis assay
T1 sequence (whole entry): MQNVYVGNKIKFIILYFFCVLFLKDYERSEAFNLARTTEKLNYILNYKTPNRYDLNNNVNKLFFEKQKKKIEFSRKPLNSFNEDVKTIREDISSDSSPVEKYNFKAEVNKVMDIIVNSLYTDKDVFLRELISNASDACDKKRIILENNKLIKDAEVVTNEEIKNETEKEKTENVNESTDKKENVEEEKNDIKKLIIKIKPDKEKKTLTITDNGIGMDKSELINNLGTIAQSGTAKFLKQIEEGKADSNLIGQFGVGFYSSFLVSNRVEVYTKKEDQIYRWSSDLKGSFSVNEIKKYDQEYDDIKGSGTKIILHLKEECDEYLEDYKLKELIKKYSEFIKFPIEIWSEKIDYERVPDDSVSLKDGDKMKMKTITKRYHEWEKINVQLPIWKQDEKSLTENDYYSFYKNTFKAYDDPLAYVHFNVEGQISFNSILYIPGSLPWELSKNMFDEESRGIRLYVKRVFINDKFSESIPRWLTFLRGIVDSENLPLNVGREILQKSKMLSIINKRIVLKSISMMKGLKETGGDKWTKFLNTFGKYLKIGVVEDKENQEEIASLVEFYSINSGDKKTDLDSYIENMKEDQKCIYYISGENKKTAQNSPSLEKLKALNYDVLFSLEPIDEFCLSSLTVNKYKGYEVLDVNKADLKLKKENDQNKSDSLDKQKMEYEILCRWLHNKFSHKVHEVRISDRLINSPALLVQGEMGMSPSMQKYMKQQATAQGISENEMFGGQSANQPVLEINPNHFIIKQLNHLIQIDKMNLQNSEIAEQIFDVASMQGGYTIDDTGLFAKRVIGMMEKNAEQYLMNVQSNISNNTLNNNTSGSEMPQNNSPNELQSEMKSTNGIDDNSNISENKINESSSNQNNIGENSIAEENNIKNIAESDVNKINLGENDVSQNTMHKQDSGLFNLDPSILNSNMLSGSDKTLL
In short: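 Microscale thermophoresis with fluorescently labeled PfHsp90: ligand-induced change in the protein's movement along a temperature gradient. Each compound tested at a fixed 50 μM. Compounds were held as 10 mM stocks in 100% DMSO at -20 °C.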

[3] = system: L6; experiment: Cytotoxicity against rat L6 cells after 72 hrs by alamar blue assay; assay type: cell-based; conditions: L6, 72 h
[4] = biological target: Heat shock protein HSP 90-beta (Homo sapiens) (UniProt P08238); experiment: Binding affinity to recombinant human Hsp90 beta expressed in Escherichia coli BL21(DE3) pLysS by microscale thermophoresis assay
Heat shock protein HSP 90-beta (Homo sapiens), sequence (P08238 whole entry): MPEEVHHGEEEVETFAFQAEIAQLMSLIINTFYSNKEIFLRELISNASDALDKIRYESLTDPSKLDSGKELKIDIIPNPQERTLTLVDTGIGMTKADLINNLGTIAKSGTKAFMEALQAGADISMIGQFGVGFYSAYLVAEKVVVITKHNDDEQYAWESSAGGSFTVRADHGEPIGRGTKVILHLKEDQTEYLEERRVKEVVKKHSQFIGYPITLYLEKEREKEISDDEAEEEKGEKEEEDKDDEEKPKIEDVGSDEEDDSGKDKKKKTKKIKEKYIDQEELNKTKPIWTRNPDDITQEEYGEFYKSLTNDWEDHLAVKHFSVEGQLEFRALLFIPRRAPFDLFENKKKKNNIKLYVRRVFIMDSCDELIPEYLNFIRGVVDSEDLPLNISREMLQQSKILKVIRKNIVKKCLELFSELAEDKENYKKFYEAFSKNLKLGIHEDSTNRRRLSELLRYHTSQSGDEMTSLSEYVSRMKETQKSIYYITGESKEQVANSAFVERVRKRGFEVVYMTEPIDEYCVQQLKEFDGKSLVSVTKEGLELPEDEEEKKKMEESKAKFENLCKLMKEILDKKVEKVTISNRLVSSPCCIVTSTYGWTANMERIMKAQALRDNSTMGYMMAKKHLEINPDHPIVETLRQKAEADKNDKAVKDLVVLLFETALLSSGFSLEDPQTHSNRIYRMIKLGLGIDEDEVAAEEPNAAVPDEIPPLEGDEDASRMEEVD

[5] = system: Plasmodium falciparum; experiment: (§1) Binding affinity to recombinant Plasmodium falciparum Hsp90 ISG-LGA mutant expressed in Escherichia coli BL21(DE3) pLysS by microscale thermophoresis assay
[6] = biological target: Heat shock protein 90 (Plasmodium falciparum, UniProt Q8IC05); experiment: Binding affinity to recombinant Plasmodium falciparum Hsp90 expressed in Escherichia coli BL21(DE3) pLysS by microscale thermophoresis assay
Heat shock protein 90, sequence (Q8IC05 1-745): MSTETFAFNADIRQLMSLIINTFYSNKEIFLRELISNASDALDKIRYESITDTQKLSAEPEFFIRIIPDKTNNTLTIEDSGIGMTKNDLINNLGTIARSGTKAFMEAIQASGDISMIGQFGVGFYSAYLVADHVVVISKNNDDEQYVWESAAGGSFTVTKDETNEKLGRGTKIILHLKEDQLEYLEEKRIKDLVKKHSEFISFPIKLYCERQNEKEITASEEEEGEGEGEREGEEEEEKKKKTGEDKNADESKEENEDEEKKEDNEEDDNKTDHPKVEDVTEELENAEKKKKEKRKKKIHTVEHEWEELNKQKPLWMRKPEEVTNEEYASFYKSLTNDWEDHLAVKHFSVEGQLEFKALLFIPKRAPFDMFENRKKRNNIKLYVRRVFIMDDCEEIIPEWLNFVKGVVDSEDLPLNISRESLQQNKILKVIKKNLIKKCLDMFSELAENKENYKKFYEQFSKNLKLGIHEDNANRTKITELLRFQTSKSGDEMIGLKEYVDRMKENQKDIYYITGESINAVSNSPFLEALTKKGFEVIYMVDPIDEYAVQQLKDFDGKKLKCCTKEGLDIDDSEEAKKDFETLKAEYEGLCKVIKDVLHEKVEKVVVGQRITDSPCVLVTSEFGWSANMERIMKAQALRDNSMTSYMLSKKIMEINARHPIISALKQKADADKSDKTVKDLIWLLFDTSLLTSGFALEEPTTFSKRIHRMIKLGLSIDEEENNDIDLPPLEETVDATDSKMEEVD

[7] = system: Plasmodium falciparum; experiment: Antimalarial activity against Plasmodium falciparum 3D7 infected in human erythrocytes after 72 hrs by DAPI staining-based confocal imaging system; assay type: functional, organism-based; conditions: 3D7, 72 h
[8] = system: Plasmodium falciparum; experiment: Antimalarial activity against Plasmodium falciparum K1 infected in human erythrocytes after 72 hrs by DAPI staining-based confocal imaging system; assay type: functional, organism-based; conditions: K1, 72 h
[9] = as §1

| Structure (SMILES) | IC50 [1] [µM] | Activity [2] [U] | IC50 [3] [µM] | Activity [4] | Activity [5] | Kd [6] [µM] | IC50 [7] [µM] | IC50 [8] [µM] | Kd [9] [µM] |
| --- | --- | --- | --- | --- | --- | --- | --- | --- | --- |
| OC(CN1CCN(Cc2ccccc2)CC1)Cn1c2ccccc2c2ccccc21 (centres undefined) | 0.994 | 6.68 | 10.8 |  |  |  |  |  |  |
| OC(CN1CCCCCC1)Cn1c2ccccc2c2ccccc21 (centres undefined) | 7.79 | 1.11 | 6.85 |  |  |  |  |  |  |
| OC(CN1CCN(Cc2ccccc2)CC1)Cn1c2ccc(Cl)cc2c2cc(Cl)ccc21 (centres undefined) | 0.082 | 6.41 | 3.6 | inactive | inactive | 28.1 |  |  |  |
| CC(C)(C)NCC(O)Cn1c2ccccc2c2ccccc21 (centres undefined) | 2.08 | 0.725 | 7.21 |  |  |  |  |  |  |
| OC(CNC1CCCCC1)Cn1c2ccccc2c2ccccc21 (centres undefined) | 0.162 | 1.49 | 3.67 |  |  |  |  |  |  |
| O=C(c1ccccc1)N1CCN(CC(O)Cn2c3ccccc3c3ccccc32)CC1 (centres undefined) | 14.9 | 3.33 | 25.2 |  |  |  |  |  |  |
| CC(C)NCC(O)Cn1c2ccccc2c2ccccc21 (centres undefined) | 1.44 | 2.71 | 26.5 |  |  |  |  |  |  |
| CC(C)NCC(O)Cn1c2ccc(Cl)cc2c2cc(Cl)ccc21 (centres undefined) | 0.07 to 0.082 | 8.38 | 2.61 |  |  |  | 0.48 to 1.8 | 0.48 to 1.8 |  |
| OC(CN1CCOCC1)Cn1c2ccc(Br)cc2c2cc(Br)ccc21 (centres undefined) | 2.08 | 6.87 | 11.6 |  |  |  |  |  |  |
| CC(C)(CO)NCC(O)Cn1c2ccccc2c2ccccc21 (centres undefined) | 10.1 | 0.49 | 6.22 |  |  |  |  |  |  |
| OC(CNC1CCCCC1)Cn1c2ccc(Cl)cc2c2cc(Cl)ccc21 (centres undefined) | 0.086 | 5.88 | 3.34 |  |  |  |  |  |  |
| CCC(C)NCC(O)Cn1c2ccc(Cl)cc2c2cc(Cl)ccc21 (centres undefined) | 1.56 | 3.85 | 0.975 |  |  |  |  |  |  |
| CC1CCCC(C)N1CC(O)Cn1c2ccccc2c2ccccc21 (centres undefined) | 4.97 | 0.6 | 37.7 |  |  |  |  |  |  |
| O=C(c1ccccc1)N1CCN(CC(O)Cn2c3ccc(Br)cc3c3cc(Br)ccc32)CC1 (centres undefined) | 2.34 | 6.95 | 10.2 |  |  |  |  |  |  |
| CN(C)CC(O)Cn1c2ccc(Br)cc2c2cc(Br)ccc21 (centres undefined) | 1.67 | 0.41 | 3.66 |  |  |  |  |  |  |
| O=C(c1ccccc1)N1CCN(CC(O)Cn2c3ccc(Cl)cc3c3cc(Cl)ccc32)CC1 (centres undefined) | 1.13 | 6.71 | 9.72 |  |  | 25.6 |  |  |  |
| CCC(CC)NCC(O)Cn1c2ccccc2c2ccccc21 (centres undefined) | 12.7 | 0.24 | 7.38 |  |  |  |  |  |  |
| OC(CN1CCOCC1)Cn1c2ccc(Cl)cc2c2cc(Cl)ccc21 (centres undefined) | 1.23 | 8.19 | 9.72 |  |  |  |  |  |  |
| OC(CN1CCN(Cc2ccccc2)CC1)Cn1c2ccc(Br)cc2c2cc(Br)ccc21 (centres undefined) | 0.095 | 6.64 | 3.67 |  |  |  |  |  |  |
| COC1=C2C[C@@H](C)C[C@H](OC)[C@H](O)[C@@H](C)/C=C(\C)[C@H](OC(N)=O)[C@@H](OC)/C=C\C=C(/C)C(=O)NC(=CC1=O)C2=O [GELDANAMYCIN] |  |  |  |  |  |  |  |  | 0.51 |
